According to ChEMBL document CHEMBL1124378, “Synthesis and pharmacological evaluation of a series of 4-piperazinylpyrazolo[3,4-b]- and -[4,3-b][1,5]benzodiazepines as potential anxiolytics” (J Med Chem, 1989):

Legend:
Mus musculus [1] = assay: Dose below which no catalepsy was observed at any time period (following p.o. dosing); assay type: functional
Summary of the method: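 CFW mice (21-23 g), three per group, dosed orally in water or 0.5% carboxymethylcellulose. Checked at 0.25, 2.5 and 5.0 h for holding one hind limb on a 2-cm rubber bung and staying on a vertical grid, judged against a control by a trained observer.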

Mus musculus [2] = assay: Compound administered perorally was evaluated for the hypothermia (rectal temperature) in mice; assay type: functional
Summary of the method: (§1)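 Groups of three CFW mice (21-23 g) received oral compound in water or 0.5% carboxymethylcellulose. Rectal temperature was taken at 0.25, 2.5 and 5.0 h. Mean change from the group's initial mean was summed over the three times. Hypothermia scored if the summed reduction was >4 °C.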

[3] = molecular target: Muscarinic acetylcholine receptor; assay: Compound was evaluated for the inhibition of [3H]QNB binding to Muscarinic acetylcholine receptor from male Olac rat brain.
Rattus norvegicus [4] = assay: Rotarod response in rat to assess muscular incoordination (following p.o. dosing); assay type: functional
Summary of the method: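 Male Olac-Wistar rats (140-150 g), five per group, fed ad libitum, dosed orally. Tested 1 and 2 h later on a horizontal rod (2 rpm, 32 mm diameter), maximum 30 s. Mean time compared with vehicle controls by Mann-Whitney U test, significant at p < 0.05.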

Rattus norvegicus [5] = assay: Compound administered perorally was evaluated for the conditioned avoidance response in rats; assay type: functional
Summary of the method: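 Olac-Wistar rats (120-130 g) trained to cross a shuttle box on a 5-s buzzer, with mild shock if no response within 1 s after it ends. Only high-responders used. Groups of five were dosed orally in water or 0.5% carboxymethylcellulose 1 h 50 min before testing. After 10-min habituation they were tested 20 min. Blockade = shocks as % of stimuli presented.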

[6] = molecular target: D(2) dopamine receptor (Bos taurus) (UniProt P20288); assay: Inhibition of [3H]spiperone binding to Dopamine receptor D2 from calf caudate
Mus musculus [7] = assay: Compound administered perorally was evaluated for the hypothermia (rectal temperature ) in mice; assay type: functional; summary of the method: as §1
[8] = molecular target: Muscarinic acetylcholine receptor; assay: Inhibition of [3H]QNB binding to muscarinic cholinergic receptor from male Olac rat brain.
[9] = molecular target: D(2) dopamine receptor (Bos taurus) (UniProt P20288); assay: Inhibition of [3H]spiperone binding to dopamine receptor D2 from calf caudate
Rattus norvegicus [10] = species: Rattus norvegicus; assay: compound behavior in rat; assay type: functional; design: unit not given here
Summary of the method: (§2)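 Olac-Wistar rats (180-190 g), eight per group, dosed orally, front paws placed on a 1.5-cm rod 7 cm above the table. Tested at 0.5, 1, 1.5, 2, 3, 4 and 5 h, up to 20 min hold. Each animal's maximum score (0-5 by time held) was summed, giving a group maximum of 40.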

Rattus norvegicus [11] = species: Rattus norvegicus; assay: Compound behavior in rat; assay type: functional; design: unit not given here; summary of the method: as §2

Structure (SMILES)	IC50 [3] [µM]	IC50 [6] [µM]	IC50 [8] [µM]	IC50 [9] [µM]	EDmin (Mus musculus [1]) [mg/kg]	EDmin (Mus musculus [2]) [mg/kg]	ED (Rattus norvegicus [4]) [mg/kg]	ED (Rattus norvegicus [5]) [mg/kg]	EDmin (Mus musculus [7]) [mg/kg]	Activity (Rattus norvegicus [10])	Activity (Rattus norvegicus [11])
CCn1cc2c(n1)Nc1cc(Cl)c(Cl)cc1N=C2N1CCN(C)CC1	> 1	3.8	–	–	200	50	20	>20	–	–	–
Cn1cc2c(n1)Nc1ccc(F)cc1N=C2N1CCCCC1	> 10	> 10	–	–	>400	400	>50	50	–	–	–
Cn1cc2c(n1)Nc1ccc(F)cc1N=C2N1CCNCC1	> 10	5.2	–	–	>400	–	>50	>50	200	–	–
CN1CCN(C2=Nc3ccc(Cl)cc3Nc3nn(C)cc32)CC1	> 100	> 10	–	–	>400	100	>50	>50	–	–	–
CN1CCN(C2=Nc3cc(S(C)(=O)=O)ccc3Nc3nn(C)cc32)CC1	> 100	> 10	–	–	>200	>200	>50	–	–	–	–
CN1CCN(C2=Nc3cc(Cl)c(Cl)cc3Nc3nn(C)cc32)CC1	> 1	> 10	–	–	50	–	>50	>20	25	–	–
Cn1cc2c(n1)Nc1ccc(F)cc1N=C2N1CC[N+](C)([O-])CC1	–	–	> 1	> 10	100	50	>50	>50	–	–	–
CCCCCCCCCCn1cc2c(n1)Nc1ccc(Cl)cc1N=C2N1CCN(C)CC1	> 10	2.5	–	–	>400	–	>50	>50	>400	–	–
CCn1cc2c(n1)Nc1ccc(Cl)cc1N=C2N1CCN(C)CC1	–	–	> 1	0.34	>400	6.25	20	>15	–	–	–
CCOC(=O)N1CCN(C2=Nc3cc(F)ccc3Nc3nn(C)cc32)CC1	> 100	> 10	–	–	>200	>200	>50	>50	–	–	–
CC(C)Cn1cc2c(n1)Nc1ccc(Cl)cc1N=C2N1CCN(C)CC1	–	–	> 10	3.3	200	50	>50	>50	–	–	–
Cn1cc2c(n1)Nc1ccc(Cl)cc1N=C2N	> 100	> 10	–	–	>25	25	>50	>25	–	–	–
CN(C)CCNC1=Nc2cc(F)ccc2Nc2nn(C)cc21	6.1	> 10	–	–	>400	>400	>50	>50	–	–	–
CN1CCN(C2=Nc3c(Cl)cccc3Nc3nn(C)cc32)CC1	> 100	0.86	–	–	>400	25	>50	>50	–	–	–
CN1CCN(C2=Nc3cccc(Cl)c3Nc3nn(C)cc32)CC1	> 100	4.7	–	–	184	184	>50	>50	–	–	–
CN1CCN(C2=Nc3cc(Cl)ccc3Nc3nn(C4CCCC4)cc32)CC1	–	–	> 10	0.14	>400	50	>50	50	–	–	–
Cn1cc2c(n1)Nc1ccc(F)cc1N=C2N1CCOCC1	> 100	> 100	–	–	>400	200	>50	>50	–	–	–
Cc1ccc2c(c1)Nc1nn(C)cc1C(N1CCN(C)CC1)=N2	> 100	5.6	–	–	>400	200	>50	>50	–	–	>50
CN1CCN(C2=Nc3cc(F)c(F)cc3Nc3nn(C)cc32)CC1	–	–	21	0.76	>200	25	>50	50	–	–	–
Cn1cc2c(n1)Nc1ccc(F)cc1N=C2N1CCN(CC2CC2)CC1	> 10	0.9	–	–	100	50	30	>15	–	–	–
Cc1cc2c(s1)Nc1ccc(F)cc1N=C2N1CCN(C)CC1 [FLUMEZAPINE]	–	–	–	–	6.25	1.6	10	5	–	20	–

Further lines, with some results ahead:

IC50 [3] [µM]	IC50 [6] [µM]	IC50 [8] [µM]	IC50 [9] [µM]	Structure (SMILES)	EDmin (Mus musculus [1]) [mg/kg]	EDmin (Mus musculus [2]) [mg/kg]	ED (Rattus norvegicus [4]) [mg/kg]	ED (Rattus norvegicus [5]) [mg/kg]	EDmin (Mus musculus [7]) [mg/kg]	Activity (Rattus norvegicus [10])	Activity (Rattus norvegicus [11])
> 1	> 10	–	–	CN1CCN(C2=Nc3cc(C(=O)c4ccccc4)ccc3Nc3nn(C)cc32)CC1	>400	>400	>50	>50	–	–	–
> 100	5.1	–	–	Cn1cc2c(n1)Nc1ccc(F)cc1N=C2N1CCN(CCO)CC1	>200	>200	>50	>50	–	–	–
> 100	> 10	–	–	Cc1nn(C)c2c1Nc1ccc(F)cc1N=C2N1CCN(C)CC1	>200	>200	>50	>50	–	–	–
> 10	1.6	–	–	CN1CCN(C2=Nc3cc(C(F)(F)F)ccc3Nc3nn(C)cc32)CC1	200	50	>30	25	–	–	–
–	–	> 100	2.1	CN1CCN(C2=Nc3cc(F)ccc3Nc3nn(C)c(-c4ccccc4)c32)CC1	>400	200	>50	>50	–	–	–
–	> 10	–	–	Cc1c2c(nn1C)C(N1CCN(C)CC1)=Nc1cc(F)ccc1N2	–	–	–	–	–	–	–
–	–	> 100	0.4	CN1CCN(C2=Nc3cc(F)ccc3Nc3nn(Cc4ccccc4)cc32)CC1	>400	100	>50	50	–	–	–
–	–	18	0.7	CCCCCCn1cc2c(n1)Nc1ccc(F)cc1N=C2N1CCN(C)CC1.Cl	>400	100	>50	>50	–	>50	–
–	2.6	> 10	–	CN1CCN(C2=Nc3cc(F)ccc3Nc3nn(-c4ccccc4)cc32)CC1	>200	>200	>50	50	–	–	–
> 100	2.7	–	–	Cn1cc2c(n1)Nc1ccc(F)cc1N=C2N1CCN(Cc2ccccc2)CC1	>200	50	50	>50	–	–	–
–	–	14	3.3	CCn1cc2c(n1)Nc1ccc(F)cc1N=C2N1CCN(C)CC1	>400	6	>40	50	–	50	–
–	–	3.2	97	Cc1c2c(nn1C)Nc1ccc(F)cc1N=C2N1CCN(C)CC1	200	25	>50	>50	–	50	–
–	–	43	2.6	CN1CCN(C2=Nc3ccc(F)cc3Nc3nn(C)cc32)CC1	100	1.6	>40	>20	–	>50	–
–	> 1	–	–	CN1CCN(C2=Nc3cc(I)ccc3Nc3nn(C)cc32)CC1	50	50	25	>20	–	–	–
